This is an account of results in ChEMBL document CHEMBL1137566 (J Med Chem, 2007).

Series [1] concerns the target Coagulation factor X (Homo sapiens, UniProt P00742). Kind of series: Binding affinity to human F10a.
For series [2], the target named is Prothrombin (Homo sapiens, UniProt P00734). As to the kind of experiment: Inhibition of human thrombin.
Series [3] in a line: Apparent permeability across Caco-2 cells. The conditions noted are these: human. The class given is ADME, cell-based. On the technique in general: Caco-2 monolayers are a common model of the intestinal barrier.
The nature of series [4]: Oral bioavailability in dog at 0.2 mg/kg, po. The class given is ADME, organism-based, Canis lupus familiaris. The conditions noted are these: in vivo. An outline of the steps: (§1)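 Dog pharmacokinetics from cassette (N-in-one) dosing of compounds as TFA salts: 0.4 mg/kg iv and 0.2 mg/kg po, n = 2 animals.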
The nature of series [5]: Volume of distribution at steady state in dog at 0.4 mg/kg, iv and 0.2 mg/kg, po. The class given is ADME, organism-based, Canis lupus familiaris. The settings on record: in vivo, read-out: Vdss. An outline of the steps: as §1
Series [6] is filed under the species Oryctolagus cuniculus. Kind of series: Inhibition of thrombus formation in rabbit arteriovenous shunt thrombosis model. The class given is functional, organism-based.
Series [7] can be described thus: Half life in dog at 0.2 mg/kg, po. Further details: dose 0.2 mg/kg, route oral. The class given is ADME, organism-based, Canis lupus familiaris. The settings on record: in vivo. An outline of the steps: as §1
The nature of series [8]: Clearance in dog at 0.4 mg/kg, iv and 0.2 mg/kg, po. The format is ADME, organism-based, Canis lupus familiaris. The conditions noted are these: in vivo. An outline of the steps: as §1
Series [9] addresses Trypsin (Homo sapiens, UniProt P07477+P07478+P35030). As to the kind of experiment: Inhibition of human trypsin. The class given is protein assay.
Series [10] can be described thus: Half life in human liver microsomes. The format is ADME, Microsome.

The term Ki denotes a dissociation constant, usually derived from enzyme kinetics or from competition with a known ligand. High values mean weaker binding, low ones tighter binding. By Papp is commonly meant the rate of passage across a membrane or cell layer, normalised by area and donor concentration. For orientation: bioavailability means dose-corrected exposure relative to a reference, in per cent. Low readings indicate poor availability, high ones good availability. What is called IC50 is the concentration that inhibits the measured activity by half. Lower therefore signals inhibition by little substance. A word on the half-life: it is the time in which the quantity being followed falls by half. Read a high half-life as slow decline.

Coagulation factor X, sequence (P00742 41-179 limits assumed): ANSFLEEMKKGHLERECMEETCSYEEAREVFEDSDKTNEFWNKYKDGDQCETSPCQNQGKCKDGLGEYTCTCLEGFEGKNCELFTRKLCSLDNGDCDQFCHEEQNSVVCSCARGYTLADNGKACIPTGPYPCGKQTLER
Coagulation factor X, sequence (P00742 235-488 limits assumed): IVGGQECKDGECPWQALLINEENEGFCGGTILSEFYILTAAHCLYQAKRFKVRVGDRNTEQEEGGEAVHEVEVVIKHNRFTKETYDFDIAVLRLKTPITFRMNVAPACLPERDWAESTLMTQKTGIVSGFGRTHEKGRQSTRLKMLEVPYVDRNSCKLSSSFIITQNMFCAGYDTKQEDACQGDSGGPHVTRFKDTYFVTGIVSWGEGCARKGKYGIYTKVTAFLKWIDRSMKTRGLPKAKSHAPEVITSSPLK

`COc1ccc(-n2nc(C(F)(F)F)c3c2C(=O)N(c2ccc(N(C)C)cc2)CC3)cc1`: the Ki in series [1] is 6 nM; in series [2], above 13400 nM.

Turning to `COc1ccc(-n2nc(C(F)(F)F)c3c2C(=O)N(c2ccc(NC(C)=O)cc2)CC3)cc1`, the Ki was 180 nM in series [1] and above 6300 nM in series [2].

Turning to `COc1ccc(-n2nc(C(N)=O)c3c2C(=O)N(c2ccc(-c4ccccc4CN(C)C)cc2)CC3)cc1`, the Papp in series [3] came to 23 nm/s. Also, in series [4], the bioavailability is 56%. The Vd in [5] worked out at 6.1 L/kg. Further, in series [6], the 50% inhibitory concentration (IC50) came to 175 nM. The molecule also showed a Ki in [1] of 0.24 nM. Besides, the half-life in series [7] is 3.6 h. Further, the clearance in series [8] was 2 L/h/kg.

For `COc1ccc(-n2nc(-c3nnn[nH]3)c3c2C(=O)N(c2ccc(-c4ccccc4CN4CC[C@@H](O)C4)cc2)CC3)cc1`, the Ki is 0.63 nM in series [1], above 3000 nM in [9] and 12000 nM in series [2].

In the case of `COc1ccc(-n2nc(C(F)(F)F)c3c2C(=O)N(c2ccc(N4CCCCC4=O)cc2)CC3)cc1`, the values for the inhibition constant (Ki) in series [1] and in series [2] were 0.23 nM and 4400 nM, respectively.

Regarding `COc1ccc(-n2nc(Cn3ncnn3)c3c2C(=O)N(c2ccc(-c4ccccc4CN4CC[C@@H](O)C4)cc2)CC3)cc1`, the Ki was 1.1 nM in series [1], above 3000 nM in [9] and 1000 nM in [2].

As to `COc1ccc(-n2nc(C#N)c3c2C(=O)N(c2ccc(-c4ccccc4CN4CC[C@@H](O)C4)cc2)CC3)cc1`, the inhibitory constant (Ki) in series [1] is 0.33 nM; in [9], above 3000 nM; in series [2], 100 nM.

For the molecule `COc1ccc(-n2nc(C(F)(F)F)c3c2C(=O)N(c2ccc(-c4ccccc4CN4CC[C@@H](O)C4)cc2)CC3)cc1`, the values for the inhibitory constant (Ki) in series [1], in series [9] and in series [2] were 0.18 nM, above 3000 nM and 330 nM, respectively.

On to `COc1ccc(-n2nc(C(=O)N(C)C)c3c2C(=O)N(c2ccc(-c4ccccc4CN4CC[C@@H](O)C4)cc2)CC3)cc1`, for which the Ki was 1.7 nM in series [1], above 3000 nM in series [9] and 11000 nM in series [2].

On to `CNc1nn(-c2ccc(OC)cc2)c2c1CCN(c1ccc(-c3ccccc3CN3CC[C@@H](O)C3)cc1)C2=O`, for which the Ki in series [1] is 1.7 nM; in series [9] it was above 3000 nM; in [2], 4800 nM.

Turning to `COc1ccc(-n2nc(N)c3c2C(=O)N(c2ccc(-c4ccccc4CN4CC[C@@H](O)C4)cc2)CC3)cc1`, the Ki was 6.7 nM in series [1], above 3000 nM in series [9] and 9400 nM in series [2].

Regarding `COc1ccc(-n2nc(C(N)=O)c3c2C(=O)N(c2ccc(-c4ccccc4CN4CCC(O)CC4)cc2)CC3)cc1`, the apparent permeability (Papp) in series [3] came to 49 nm/s. For the same molecule, the bioavailability in [4] stood at 55%. In addition, the Vd in series [5] worked out at 0.99 L/kg. In [6], this molecule gave a half-maximal inhibitory concentration (IC50) of 180 nM. This molecule had an inhibitory constant (Ki) in [1] of 0.29 nM. The same molecule had a half-life in series [7] of 4.3 h. Besides, in [8], the clearance was 0.1 L/h/kg.

With `COc1ccc(-n2nc(N(C)C)c3c2C(=O)N(c2ccc(-c4ccccc4CN4CC[C@@H](O)C4)cc2)CC3)cc1`, the Ki is 0.31 nM in [1], above 3000 nM in series [9] and 1800 nM in series [2].

For the molecule `COc1ccc(-n2nc(Cn3nccn3)c3c2C(=O)N(c2ccc(-c4ccccc4CN4CC[C@@H](O)C4)cc2)CC3)cc1`, the figures for the inhibition constant Ki in [1], in [9] and in [2] were 0.48 nM, above 3000 nM and 980 nM, respectively.

On to `CCN(CC)Cc1ccccc1-c1ccc(N2CCc3c(C(N)=O)nn(-c4ccc(OC)cc4)c3C2=O)cc1`, for which the apparent permeability coefficient (Papp) in series [3] is 23 nm/s. In series [4], this molecule showed a bioavailability of 20%. Moreover, the Vd in [5] turned out to be 6.5 L/kg. Also, in series [1], the affinity corresponds to a Ki of 0.08 nM. This molecule also had a half-life in series [7] of 3.7 h. For the same molecule, the clearance in [8] is 2.4 L/h/kg.

Consider `COc1ccc(-n2nc(C(N)=O)c3c2C(=O)N(c2ccc(-c4ccccc4CN(CCO)CCO)cc2)CC3)cc1`, for which the Papp in series [3] was 9 nm/s. In [4], this molecule came in with a bioavailability of 15%. In addition, the Vd in series [5] was found to be 1.09 L/kg. This molecule gave a Ki in series [1] of 0.36 nM. The molecule further had a half-life in series [7] of 1.8 h. Moreover, the clearance in series [8] is 0.5 L/h/kg.

Regarding `CNCc1ccccc1-c1ccc(N2CCc3c(C(N)=O)nn(-c4ccc(OC)cc4)c3C2=O)cc1`, the results for the half-life in series [10] and in series [7] were above 1.67 h and 7.3 h, respectively. For the same molecule, in [3], the Papp is 17 nm/s. This molecule also displayed a bioavailability in series [4] of 56%. Besides, the Vd in series [5] was found to be 7.4 L/kg. Further, the IC50 in series [6] turned out to be 445 nM. Besides, the Ki in series [1] stood at 0.14 nM. This molecule also had a clearance in [8] of 1.3 L/h/kg.

For `COc1ccc(-n2nc(C(N)=O)c3c2C(=O)N(c2ccc(-c4ccccc4CN)cc2)CC3)cc1`, the Papp in [3] came out at 12 nm/s. In series [1], this molecule came in with a Ki of 0.97 nM.

As for `CNC(=O)c1nn(-c2ccc(OC)cc2)c2c1CCN(c1ccc(-c3ccccc3CN3CC[C@@H](O)C3)cc1)C2=O`, the inhibition constant Ki was 4.8 nM in series [1], above 3000 nM in series [9] and 7000 nM in [2].

For `COc1ccc(-n2nc(S(C)(=O)=O)c3c2C(=O)N(c2ccc(-c4ccccc4CN4CC[C@@H](O)C4)cc2)CC3)cc1`, the results for the inhibitory constant (Ki) in series [1], in series [9] and in [2] were 0.25 nM, above 3000 nM and 180 nM, respectively.

On to `COc1ccc(-n2nc(NC(=O)OC(C)(C)C)c3c2C(=O)N(c2ccc(-c4ccccc4CN4CC[C@@H](O)C4)cc2)CC3)cc1`, for which the inhibition constant (Ki) was 9.6 nM in [1], above 3000 nM in series [9] and 4600 nM in series [2].

For the molecule `COc1ccc(-n2nc(Cn3ccnn3)c3c2C(=O)N(c2ccc(-c4ccccc4CN4CC[C@@H](O)C4)cc2)CC3)cc1`, the Papp in series [3] came to 16 nm/s. In series [4], the bioavailability worked out at 24%. Moreover, the Vd in series [5] was found to be 4.9 L/kg. Moreover, the results for the inhibition constant Ki in series [1], in series [9] and in [2] were 0.67 nM, above 3000 nM and 12000 nM, respectively. Further, the half-life in series [7] was 2.8 h. Besides, the clearance in series [8] was 2.47 L/h/kg.

In the case of `COc1ccc(-n2nc(C(=O)O)c3c2C(=O)N(c2ccc(-c4ccccc4CN4CC[C@@H](O)C4)cc2)CC3)cc1`, the results for the Ki in series [1], in series [9] and in series [2] were 7.6 nM, above 3000 nM and above 20000 nM, respectively.

Take `CCOC(=O)c1nn(-c2ccc(OC)cc2)c2c1CCN(c1ccc(-c3ccccc3CN3CC[C@@H](O)C3)cc1)C2=O`: the Ki in series [1] is 3.9 nM; in series [9], above 3000 nM; in series [2], 980 nM.

Turning to `COc1ccc(-n2nc(Cn3cncn3)c3c2C(=O)N(c2ccc(-c4ccccc4CN4CC[C@@H](O)C4)cc2)CC3)cc1`, the inhibition constant (Ki) in series [1] was 0.25 nM; in [9], above 3000 nM; in [2], 1900 nM.

As for `COc1ccc(-n2nc(C(N)=O)c3c2C(=O)N(c2ccc(-c4ccccc4CN4CC[C@@H](O)C4)cc2)CC3)cc1`, the Papp in [3] amounted to 23 nm/s. For the same molecule, in series [4], the bioavailability turned out to be 100%. The Vd in [5] came out at 1.6 L/kg. The half-inhibitory concentration (IC50) in [6] is 120 nM. Also, the figures for the inhibitory constant (Ki) in series [1], in [9] and in series [2] were 0.07 nM, above 3000 nM and 140 nM, respectively. The molecule further showed a half-life in series [7] of 5.6 h. In [8], this molecule had a clearance of 0.32 L/h/kg.

As to `COc1ccc(-n2nc(C(F)(F)F)c3c2C(=O)N(c2ccc(N)cc2)CC3)cc1`, in series [2], the inhibitory constant (Ki) is above 6300 nM.

`CNc1ccc(N2CCc3c(C(F)(F)F)nn(-c4ccc(OC)cc4)c3C2=O)cc1`: the Ki is 610 nM in series [1] and above 6300 nM in series [2].

On to `COc1ccc(-n2nc(N(C)C(=O)OC(C)(C)C)c3c2C(=O)N(c2ccc(-c4ccccc4CN4CC[C@@H](O)C4)cc2)CC3)cc1`, for which the Ki in series [1] was 2 nM; in series [9], above 3000 nM; in series [2], 950 nM.

Take `COc1ccc(-n2nc(Cn3cnnn3)c3c2C(=O)N(c2ccc(-c4ccccc4CN4CC[C@@H](O)C4)cc2)CC3)cc1`: the Papp in series [3] worked out at 9 nm/s. Besides, the bioavailability in [4] amounted to 7%. The Vd in series [5] came out at 3.7 L/kg. The values for the inhibition constant (Ki) in series [1], in series [9] and in series [2] were 0.85 nM, above 3000 nM and 970 nM, respectively. Besides, the half-life in [7] is 1.8 h. The clearance in [8] is 2.58 L/h/kg.

For `COc1ccc(-n2nc(C(F)(F)F)c3c2C(=O)N(c2ccc(N4CCCCC4)cc2)CC3)cc1`, the results for the inhibition constant Ki in series [1] and in [2] were 2.1 nM and 3900 nM, respectively.

Take `COc1ccc(-n2nc(C(F)(F)F)c3c2C(=O)N(c2ccc(N(C)C(C)=O)cc2)CC3)cc1`: the Ki is 0.5 nM in series [1] and above 6300 nM in series [2].

Take `COc1ccc(-n2nc(C(N)=O)c3c2C(=O)N(c2ccc(-c4ccccc4CN4CCCC4)cc2)CC3)cc1`: the apparent permeability (Papp) in series [3] was determined as 35 nm/s. Besides, in series [4], the bioavailability is 53%. The Vd in series [5] was 5.6 L/kg. In series [1], this molecule came in with an inhibition constant (Ki) of 0.3 nM. In series [7], the half-life is 3.5 h. In [8], this molecule showed a clearance of 1.5 L/h/kg.

Take `COc1ccc(-n2nc(C(F)(F)F)c3c2C(=O)N(c2ccc(N4CCCCCC4=O)cc2)CC3)cc1`: the Ki was 0.47 nM in series [1] and 3300 nM in [2].
